The EternaBench riboswitch data

Test system: MS2 coat protein
Experiment: apparent Kd, MS2 coat protein; higher = weaker binding; RNA-MaP array; FMN 200 µM where present
Procedure, shortened: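 Apparent Kd: the median of filtered binding-curve fits from single clusters. Designs were transcribed on Illumina sequencing-chip clusters by stalled E. coli RNA polymerase and titrated with SNAP-549-labelled MS2 coat protein from 0.7 or 1.5 nM, doubling to 3 µM, in 100 mM Tris-HCl pH 7.5, 80 mM KCl, 4 mM MgCl2, BSA, DTT, yeast tRNA and Tween-20. Each series ran without and then with constant ligand, and green signal was normalised to red-channel RNA signal and control-cluster median Fmax.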

[1] = designed as: OFF switch for flavin mononucleotide, no ligand
[2] = ligand present: flavin mononucleotide, designed as: OFF switch for flavin mononucleotide
[3] = designed as: ON switch for flavin mononucleotide, no ligand
[4] = ligand present: flavin mononucleotide, designed as: ON switch for flavin mononucleotide

Sequence	apparent Kd [1] [nM]	apparent Kd [2] [nM]	apparent Kd [3] [nM]	apparent Kd [4] [nM]
CCUUUUGUAUAAGGAUAUGUAACAAGGUAUAGAUUGGUAGGAUUUGUGCUUACAGAAGGUAUACAUGAGGAUCACCCAUGUCGA	23.1	59.5		
ACCGUUGAAGCAGGAUAUUAUAGCGCCAGCGUAUAAGAAGGGCUUCAACAUGAGGAUCACCCAUGUUGGAGUACCUCAAAAGUG	5.53	23.7		
CUUUUGUGAGGAUAUCAGUAGUAAUACAAUAGUAUUAUUACUGAGAAGGCACAUGAGGAUCACCCAUGUUCCUC	40.9	125		
AAUACAUGAGGAUCACCCAUGUUAUGAUCAAACAAUAUGAGUGAGGAUAUACUGAGUUAGUUAUGGUAGAAGGCACUGGGUUCA			79.9	45.3
GAACAUGAGGAUCACCCAUGUUCUCCAGAAGGCCGUACAUUUAAAAGUGGAUGGAUUAGUGUUGCGGAGGAUAUGGAGGUGCAA			72	17.8
AACUCGUCAGGAUAUGCGCGCAGUUAAUACGCUUCGCAAUUGCAGAAGGGACAUGAGGAUCACCCAUGUAAAUA	32.1	33.1		
GCAUGACAUGUAGGAUAUCGAGCGCCGAGCGCUCGAGAAGGACAUGAGGAUCACCCAUGUAUUCCGAAUGAAUCAAGUCAUGCA	14.3	16.2		
GUAGCAUACAGAGGAUAUCUAAACCGGAAACGGACAUGAGGAUCACCCAUGUGGCGAAAGCCUAGGGAGAAGGCUGAAUGCUAC			13.2	11.8
AAGUUUGUACAAGGAUAUCAAUUGUUUCUAAAUUCAACAUGAGGAUCACCCAUGUAACAAUGGAGUGAGAAGGUGUGUGGGCAA			419	423
UUAUAACAGUCAGGAUAUGUAACGUACAACGGCGCAGAAGGGACAUGAGGAUCACCCAUGUUAUGGUUCUGGUACUAUGACGUU	13.2	14.9		
GGAGCUCACAUUAACAUGAGGAUCACCCAUGUCUCUAGACAUGAGGAUAUGGAUCCUAAUUGGAUCCAGAAGGCAUGGAGCUCC			1450	118
UGACCACAUGAGGAUCACCCAUGUGAGGAUAUCAGAAUACGGCAUCGGGCCGUACUUUUGAGAAGGCACAUAAA	24.1	65.2		
AGUUUUGUACAUGAGGAUCACCCAUGUUAAUAUGUGGUAGUCAGAAGGCAUUGUUAGAGUAUAUAUGAGGAUAUGAUUAGUCAG			58.3	27.9
GGAAAACAUGAGGAUCACCCAUGUGAGGAUAUCGAUGUCCAAAAACCAGUGCGGGACUCGAGAAGGCACUUGGA	49.1	26.3		
AUUAAUUUGUAGAAGGACGACUAUUAAUAUUUCGUAGGAUAUACUAUUUACAUGAGGAUCACCCAUGUUUAAAUGGAACAAUGU	8.1	11.8		
UUUUUGUCAGGAUAUGAGUCGUAGAACAAUAGUACUACGUCUCAGAAGGGACAUGAGGAUCACCCAUGUGCCUC	26	143		
UUAGGUCGAAACAUGAGGAUCACCCAUGUGUUGUAAUUAACAUAGGAUAUGUUUAUACUUUUUGGGCAGAAGGAUGAUAUUGCU			17.3	14
GCGUUCUUGUAGAAGGUACAUGAAUUCUAUUUUUAACACAUGAAACAUGAGGAUCACCCAUGUUGUAAGGAUAUACAUGAACGC			6.98	5.83
AAUAAACUCACAGGAUAUAGCAGAUGUCGCGUGAACUUACAGGCGACGAGGCUAGAAGGGUGACCACAUGAGGAUCACCCAUGU			738	103
UGUCGGAGCAGAGGAUAUUACAUGAGGAUCACCCAUGUAUGAAGCAAUAGCUGGAAACAGCAAUGUAAGAAGGCUGCUCCGACA	5.7	7		
ACUUUUUAUGGACAUGAGGAUCACCCAUGUGCCUUGGGCCUCAAGGAUAUAGUAAUUGUCGUGUACUAGAAGGUGAAGCCAUUA			77.2	27.9
AAUUGACAUGAGGAUCACCCAUGUCCACCAAACGGAGGAUAUUGGGCGGCAAAACGUUGUUAAGAAGGCCGAAAUU			34.1	88.3
CUAGCUAUCGGAGGAUAUCCUCAGCGGAAACGCACAUGAGGAUCACCCAUGUAAAUAAAUAAUUUGGAGAAGGCCGAUAGCUAG			294	19.2
GGGUACAUCGGAGGAUAUCAUGUAAAUACAUGAGGAUCACCCAUGUCGAUGGAGAGAUCGGAGAUUGAGAAGGCCGAUGUACCG			97.4	41
UGAAGAAAGUAGAAGGUAGUCUUAAAAUAGGACUAAGGAUAUACAUGAGGAUCACCCAUGUACUCCUUUAAUAUCUUUGAAAUA	5.5	5.42		
GCCCUUCGAGGAUAUACAUGAGGAUCACCCAUGUCCGGAGUUCCGAGGCGGCCCAUAUGUAGAAGGCGAACUUU	43.4	67		
AAUUCGUCAGGAUAUGCAUGUAAUUGUUACAUUUCUCCGUUGCAGAAGGGACAUGAGGAUCACCCAUGUAAGUC	29.7	28.7		
UCAUUUAUUACAGGAUAUGUUAGAAUUCAGUUGUUUGGUUAUUACAUAUUAACAGAAGGGUAGAACAUGAGGAUCACCCAUGUA			114	81.5

Sequence	apparent Kd [1] [nM]	apparent Kd [2] [nM]	apparent Kd [3] [nM]	apparent Kd [4] [nM]
UUUGAAUUGCAAGGAUAUCUUAUUUAGAUUUUAAGAGAAGGUGCUUUACAGUUACAUGAGGAUCACCCAUGUCUUUCUUUUUAU			24.8	20
GUGGUACAUGAGGAUCACCCAUGUUAGGAUAUCGCGUGAGGUUUUACUUACACACACACGAGAAGGGACGUCUU	47.5	36		
UGUUAAUAUCGAGGAUAUGUCUAGACACAUGAGGAUCACCCAUGUAUGUGUAUAGAAGGCGAUAUUAACAGCAUGUUACAUGCA			36.9	16.9
UUUCUUGGGCAAGGAUAUCCUGUGCGGUUCCGGCUCGUGUCUGUCACAUGAGGAUCACCCAUGUGGGAGAAGGUGCCUGCGGUA	6.41	6.77		
GGCCUGUGAGGAUAUUAGUAGUAGUCAGAAUAGACUAUUACUGAGAAGGUACAUGAGGAUCACCCAUGUUGGCC	19.4	15.9		
GCGCACUAAGUGAGGAUAUCGUUUAUUUUUAGGAUCGAGAAGGCACAUGAGGAUCACCCAUGUUUGACGUGCGC	20.9	14.1		
AUCUUGUCAGGAUAUCGUACAAUAUGGAAAACAUAGAGGUACGAGAAGGGACAUGAGGAUCACCCAUGUAAAAC	40.2	84.5		
GCGCGGUAAGGAUAUCUGCACGGAAACAUGAGGAUCACCCAUGUUCAGAUGAUUCUUAUAAGAGAAGGUACUGACA	17.4	19.1		
AUAUGAUAGAUAGGAUAUACAGAUGAAUAAUAAGUAGAAGGAUCAAAUGGGAAUUAUACAUGAGGAUCACCCAUGUUUUUGAAU			45	33.6
GCGCCAUCGUGAGAUGGCGUAACGACAUGAGGAUCACCCAUGUAGGAUAUCGAUUGCUUUGCAGUCGAGAAGGGCAAGGUAAGU	30.7	38.1		
GACUGCGUUAUGAAGGAUAUCCGCGUCUGGACAUGAGGAUCACCCAUGUAUACUUGGAUCGUGCAGGAGAAGGUCAAGGGUGAUU			90	265
GCGGAGUGAGGAUAUAGAACUUAAGGUACCAAUAAGGUACCCUAGAAGGCACAUGAGGAUCACCCAUGUACCGC	24.3	24.4		
CGACACAUGAGGGUCUCCCAUGACAUGAGGAUCACCCAUGUGCAGGAUAUACGUGUGAUGGUAUAGUAGAAGGGCACUCUAUGC	368	392		
UCGAUAAGGAGAGGAUAUGGACAUGAGGAUCACCCAUGUACAUGGGAAUAUAUACUGAAUUUUUACUAGAAGGCUUACAUAAUU	16.4	14.8		
AUUUAUUAGUAAGGAUAUACUAGCGAUUUGCUUGUAGAAGGUACAGUCUUAUGUAUAACAUGUUAACAUGAGGAUCACCCAUGU			44.4	27.5
GGGCCCGGAGGAUAUACAUGAGGAUCACCCAUGUAGGGCCCGGGUAUUCCCGGGUUUUGUAGAAGGCCGGGCCC		30.1		
CUAGACUGAUCAGGAUAUCAUCGCGUGGUGUAUCCCUGUGAUUACAUGAGGAUCACCCAUGUGCAUGAGAAGGGAUUACUAUGU	54.7	30		
UUUUAUUAGUAAGGAUAUACUAGCGAUUAGCUUGUAGAAGGUACAGUCUUAUGUAUAACAUGUUAACAUGAGGAUCACCCAUGU			59.5	36.1
CGACACCACACAGGAUAUGCUGGACUUUGUCCAGCAGAAGGGUGUAAACAUGAGGAUCACCCAUGUAUGGUGUCGAAAUUUAAU			382	21.1
AUUCUUGGGCAAGGAUAUCCUGUGCGGUUCCGGCUCGUGUCUGUCACAUGAGGAUCACCCAUGUGGGAGAAGGUGCCUGCGGUC	6.86	7.2		
UUUUAACAUGAGGAUCACCCAUGUGAGGAUAUCGAAAUUUAUAUUUAUAUUAAUUUAACGAGAAGGCACAUUUU	91.2	114		
AAGUCCAGAGGAUAUCAGACGCGGCACAUGAGGAUCACCCAUGUAUUCCCGUCUGCCGACUGAGAAGGUUGGAAAG	12	17.8		
UCCGUAAUUCUGAGCUUCGCGAUGAGAAGGGUAGAGGCUGGGUCCUACAUGAGGAUCACCCAUGUACAGGAUAUCAUUGCACGA	14.1	30.3		
AAUAAACUCACAGGAUAUAGCAGAGGUCGCGUGAACUUACAGACGACGAUGCUAGAAGGGUGACCACAUGAGGAUCACCCAUGU			591	151
CCGAAUUAGUAGGAUAUAGGAGUCGAUAGACACCUAGAAGGACUAACAUGAGGAUCACCCAUGUGUCCUAUCGG	14.6	31.5		
AAACAUGUCCGAGGAUAUCUAGAAACAUUUUUAAGAGAAGGCGGACAUGAGGAUCACCCAUGUCUCUCCUCAUCAAAUCCAAGU	15.6	68		
CAUUCUUUUCCGGAGGAUAUGCUACCCUUUACAUGAGGAUCACCCAUGUUACCCUCUUCUUGUCAGUAGAAGGCCGUUUCUUAAC			27.4	25.1
